What was measured:
[1] = molecular target: T1, Vascular endothelial growth factor receptor 2 (Homo sapiens, UniProt P35968); experiment: Inhibition of VEGFR2 tyrosine kinase activity in VEGF-stimulated human U251 cells after 60 mins by ELISA; assay type: cell-based, U-251
[2] = molecular target: Epidermal growth factor receptor (Homo sapiens, UniProt P00533); experiment: Inhibition of EGFR tyrosine kinase activity in EGF-stimulated human A431 cells after 60 mins by ELISA; assay type: cell-based, A-431
[3] = molecular target: Platelet-derived growth factor receptor beta (Homo sapiens, UniProt P09619); experiment: Inhibition of PDGFRbeta tyrosine kinase activity in PDGF-BB-stimulated human SF-539 cells after 60 mins by ELISA; assay type: cell-based
Method in brief: (§1)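 Lysed in ice-cold TBS/0.05% triton with protease and phosphatase inhibitors, heat/ethanol-fixed. Total phosphotyrosine read by HRP anti-phosphotyrosine with luminol chemiluminescence.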

[4] = molecular target: Vascular endothelial growth factor receptor 1 (Homo sapiens, UniProt P17948); experiment: Inhibition of VEGFR1 tyrosine kinase activity in VEGF-stimulated human A498 cells after 60 mins by ELISA; assay type: cell-based; method in brief: as §1
A-431 = experiment: Cytotoxicity against EGFR overexpressing human A431 after 12 hrs by cyquant DNA dye-based fluorescence method; assay type: functional, cell-based; settings: A-431, 12 h
[5] = molecular target: T1, Vascular endothelial growth factor receptor 2; experiment: Ratio of Sunitinib IC50 to compound IC50 for VEGFR2 tyrosine kinase activity in VEGF-stimulated human U251 cells; assay type: cell-based; settings: U-251
Method in brief: (§2)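 U251 cells, which naturally express high VEGFR-2, were grown to 60–75% confluence, kept 18 h serum-free, then pre-treated 60 min with 0.10–333 μM inhibitor before 100 ng/mL VEGF for 10 min. Total tyrosine phosphorylation was read by fixed-cell HRP-anti-phosphotyrosine ELISA with luminol luminescence, as % of growth factor alone.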

[6] = molecular target: T1, Vascular endothelial growth factor receptor 2; experiment: Ratio of semaxanib IC50 to compound IC50 for VEGFR2 tyrosine kinase activity in VEGF-stimulated human U251 cells; assay type: cell-based; settings: U-251; method in brief: as §2

Sequence of Epidermal growth factor receptor (P00533 whole entry): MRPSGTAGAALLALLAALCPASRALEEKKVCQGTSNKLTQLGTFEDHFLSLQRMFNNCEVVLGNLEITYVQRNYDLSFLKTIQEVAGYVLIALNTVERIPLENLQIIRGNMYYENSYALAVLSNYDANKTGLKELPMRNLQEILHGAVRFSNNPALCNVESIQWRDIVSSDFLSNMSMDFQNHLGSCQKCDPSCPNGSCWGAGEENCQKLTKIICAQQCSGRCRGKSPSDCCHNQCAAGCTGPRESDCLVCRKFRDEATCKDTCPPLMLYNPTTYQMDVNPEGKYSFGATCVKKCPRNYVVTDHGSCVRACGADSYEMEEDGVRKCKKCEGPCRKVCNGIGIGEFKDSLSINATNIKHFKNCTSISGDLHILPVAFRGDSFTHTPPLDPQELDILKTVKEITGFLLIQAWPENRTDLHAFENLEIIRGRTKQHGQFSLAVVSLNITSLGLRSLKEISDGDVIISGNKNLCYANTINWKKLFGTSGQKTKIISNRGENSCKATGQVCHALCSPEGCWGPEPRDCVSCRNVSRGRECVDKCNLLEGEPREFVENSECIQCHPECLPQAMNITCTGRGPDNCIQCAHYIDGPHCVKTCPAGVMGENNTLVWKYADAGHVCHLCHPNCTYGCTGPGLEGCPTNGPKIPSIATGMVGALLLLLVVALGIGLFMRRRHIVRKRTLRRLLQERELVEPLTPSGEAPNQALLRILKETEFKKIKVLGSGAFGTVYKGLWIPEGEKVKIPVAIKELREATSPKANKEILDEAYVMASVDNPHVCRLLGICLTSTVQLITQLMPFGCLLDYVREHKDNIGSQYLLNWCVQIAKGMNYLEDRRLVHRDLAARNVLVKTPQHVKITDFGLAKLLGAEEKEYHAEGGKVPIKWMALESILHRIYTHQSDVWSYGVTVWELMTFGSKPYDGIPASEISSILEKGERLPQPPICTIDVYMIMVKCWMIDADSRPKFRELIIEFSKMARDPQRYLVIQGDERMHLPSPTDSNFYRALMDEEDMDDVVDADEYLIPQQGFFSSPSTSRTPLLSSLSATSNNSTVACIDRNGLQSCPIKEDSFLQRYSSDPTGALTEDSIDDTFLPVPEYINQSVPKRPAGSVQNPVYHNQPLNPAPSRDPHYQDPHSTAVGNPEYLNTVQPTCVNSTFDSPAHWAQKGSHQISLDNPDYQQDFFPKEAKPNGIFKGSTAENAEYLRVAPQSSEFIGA
T1 sequence (P35968 whole entry): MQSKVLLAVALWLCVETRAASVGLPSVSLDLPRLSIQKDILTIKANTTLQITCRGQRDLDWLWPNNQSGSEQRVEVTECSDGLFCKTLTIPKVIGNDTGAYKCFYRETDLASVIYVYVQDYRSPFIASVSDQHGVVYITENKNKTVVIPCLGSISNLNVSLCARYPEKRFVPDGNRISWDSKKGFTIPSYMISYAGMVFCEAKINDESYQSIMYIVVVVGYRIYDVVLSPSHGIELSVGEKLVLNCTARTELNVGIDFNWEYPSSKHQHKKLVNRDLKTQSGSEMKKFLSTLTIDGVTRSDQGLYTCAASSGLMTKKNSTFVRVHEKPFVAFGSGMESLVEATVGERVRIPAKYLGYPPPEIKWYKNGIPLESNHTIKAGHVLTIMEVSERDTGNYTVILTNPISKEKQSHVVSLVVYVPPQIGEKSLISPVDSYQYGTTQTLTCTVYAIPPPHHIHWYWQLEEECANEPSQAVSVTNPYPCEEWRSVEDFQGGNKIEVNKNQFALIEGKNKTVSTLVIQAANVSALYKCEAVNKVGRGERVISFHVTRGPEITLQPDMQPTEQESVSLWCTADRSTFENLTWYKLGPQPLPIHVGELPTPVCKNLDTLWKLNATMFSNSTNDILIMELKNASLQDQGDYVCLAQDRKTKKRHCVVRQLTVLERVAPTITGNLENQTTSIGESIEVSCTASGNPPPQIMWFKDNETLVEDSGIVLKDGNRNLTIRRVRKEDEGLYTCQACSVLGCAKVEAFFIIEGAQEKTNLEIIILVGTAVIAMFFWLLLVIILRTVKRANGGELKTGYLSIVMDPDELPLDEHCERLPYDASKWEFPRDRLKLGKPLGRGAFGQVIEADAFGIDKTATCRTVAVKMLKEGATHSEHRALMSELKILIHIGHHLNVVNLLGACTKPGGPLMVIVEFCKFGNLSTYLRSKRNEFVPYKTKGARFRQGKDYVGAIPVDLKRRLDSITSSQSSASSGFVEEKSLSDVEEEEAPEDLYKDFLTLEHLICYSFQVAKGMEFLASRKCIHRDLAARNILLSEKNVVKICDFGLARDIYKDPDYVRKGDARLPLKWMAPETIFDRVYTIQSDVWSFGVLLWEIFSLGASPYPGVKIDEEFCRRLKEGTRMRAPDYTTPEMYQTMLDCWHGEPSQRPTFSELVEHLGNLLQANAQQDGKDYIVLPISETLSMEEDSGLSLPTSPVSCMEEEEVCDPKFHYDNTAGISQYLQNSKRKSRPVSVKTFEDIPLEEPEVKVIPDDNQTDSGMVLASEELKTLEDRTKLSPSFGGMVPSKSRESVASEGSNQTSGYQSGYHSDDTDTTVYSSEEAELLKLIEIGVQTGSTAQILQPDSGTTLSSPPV
Sequence of Vascular endothelial growth factor receptor 1 (P17948 whole entry): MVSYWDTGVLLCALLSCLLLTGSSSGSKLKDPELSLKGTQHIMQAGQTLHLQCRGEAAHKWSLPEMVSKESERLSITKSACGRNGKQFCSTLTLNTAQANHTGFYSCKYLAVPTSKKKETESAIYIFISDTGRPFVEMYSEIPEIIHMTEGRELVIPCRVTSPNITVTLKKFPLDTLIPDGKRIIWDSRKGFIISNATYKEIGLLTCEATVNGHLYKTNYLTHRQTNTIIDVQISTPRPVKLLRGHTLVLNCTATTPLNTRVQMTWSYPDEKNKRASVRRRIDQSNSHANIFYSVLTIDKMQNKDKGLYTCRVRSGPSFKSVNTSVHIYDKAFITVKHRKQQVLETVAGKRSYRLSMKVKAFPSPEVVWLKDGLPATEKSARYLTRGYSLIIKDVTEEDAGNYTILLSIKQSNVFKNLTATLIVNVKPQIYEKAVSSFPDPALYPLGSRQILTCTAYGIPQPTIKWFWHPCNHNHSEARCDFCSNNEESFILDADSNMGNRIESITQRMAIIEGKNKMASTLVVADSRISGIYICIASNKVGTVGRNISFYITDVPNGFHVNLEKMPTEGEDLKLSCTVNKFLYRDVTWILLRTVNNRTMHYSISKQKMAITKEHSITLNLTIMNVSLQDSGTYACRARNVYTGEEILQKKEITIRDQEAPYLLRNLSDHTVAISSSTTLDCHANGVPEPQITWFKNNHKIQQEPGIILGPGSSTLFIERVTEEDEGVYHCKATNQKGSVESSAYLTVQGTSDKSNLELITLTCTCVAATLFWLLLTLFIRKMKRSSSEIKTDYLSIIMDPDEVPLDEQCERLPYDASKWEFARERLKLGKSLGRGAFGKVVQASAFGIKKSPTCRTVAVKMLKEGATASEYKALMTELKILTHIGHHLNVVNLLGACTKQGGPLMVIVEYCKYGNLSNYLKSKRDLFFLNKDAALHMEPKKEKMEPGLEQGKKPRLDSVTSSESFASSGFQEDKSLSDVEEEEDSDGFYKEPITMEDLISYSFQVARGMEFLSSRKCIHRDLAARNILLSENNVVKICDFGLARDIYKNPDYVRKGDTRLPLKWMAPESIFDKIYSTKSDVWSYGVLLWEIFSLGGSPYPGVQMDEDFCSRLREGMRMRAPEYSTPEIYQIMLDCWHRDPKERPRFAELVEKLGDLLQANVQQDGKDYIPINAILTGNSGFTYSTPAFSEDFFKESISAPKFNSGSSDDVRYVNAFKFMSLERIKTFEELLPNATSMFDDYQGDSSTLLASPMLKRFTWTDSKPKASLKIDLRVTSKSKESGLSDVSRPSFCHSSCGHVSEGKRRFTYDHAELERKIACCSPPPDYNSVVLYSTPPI
Sequence of Platelet-derived growth factor receptor beta (P09619 whole entry): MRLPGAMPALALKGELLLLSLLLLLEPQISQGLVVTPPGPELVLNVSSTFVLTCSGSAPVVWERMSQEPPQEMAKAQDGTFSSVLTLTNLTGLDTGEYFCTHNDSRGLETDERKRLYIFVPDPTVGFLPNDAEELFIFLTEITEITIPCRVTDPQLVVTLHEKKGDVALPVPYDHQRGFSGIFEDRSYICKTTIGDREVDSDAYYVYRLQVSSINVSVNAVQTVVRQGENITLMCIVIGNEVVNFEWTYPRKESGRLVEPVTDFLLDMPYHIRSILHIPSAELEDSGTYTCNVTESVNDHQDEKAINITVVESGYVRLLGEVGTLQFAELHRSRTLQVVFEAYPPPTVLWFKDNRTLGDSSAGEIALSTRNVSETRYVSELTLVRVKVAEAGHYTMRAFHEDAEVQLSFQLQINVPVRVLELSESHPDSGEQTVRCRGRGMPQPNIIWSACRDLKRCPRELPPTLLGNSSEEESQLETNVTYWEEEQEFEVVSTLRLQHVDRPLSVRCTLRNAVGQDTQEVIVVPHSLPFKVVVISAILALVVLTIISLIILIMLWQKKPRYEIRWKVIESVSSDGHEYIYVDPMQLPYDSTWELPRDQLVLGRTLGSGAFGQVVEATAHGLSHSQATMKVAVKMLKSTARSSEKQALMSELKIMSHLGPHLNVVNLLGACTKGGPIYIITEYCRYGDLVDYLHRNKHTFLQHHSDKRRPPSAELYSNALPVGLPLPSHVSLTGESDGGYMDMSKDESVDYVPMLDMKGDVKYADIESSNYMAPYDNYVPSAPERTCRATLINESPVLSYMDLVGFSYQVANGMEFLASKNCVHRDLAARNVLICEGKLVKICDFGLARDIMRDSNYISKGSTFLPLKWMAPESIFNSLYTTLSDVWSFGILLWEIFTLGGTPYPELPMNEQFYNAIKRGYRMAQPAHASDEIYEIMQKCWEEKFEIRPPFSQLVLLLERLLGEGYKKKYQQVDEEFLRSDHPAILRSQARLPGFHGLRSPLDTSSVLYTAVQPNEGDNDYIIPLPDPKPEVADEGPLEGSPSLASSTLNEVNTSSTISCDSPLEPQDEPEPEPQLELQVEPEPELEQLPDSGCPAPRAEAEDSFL

| SMILES | IC50 [1] [µM] | IC50 [2] [µM] | IC50 [3] [µM] | IC50 [4] [µM] | IC50 (A-431) [µM] | Ratio IC50 [5] | Ratio IC50 [6] |
| --- | --- | --- | --- | --- | --- | --- | --- |
| Cc1ccccc1Cc1cc2c(Nc3ccc(Cl)cc3)nc(N)nc2[nH]1 | 45.4 | 0.24 | > 300 | 45.9 | 5.6 |  |  |
| COc1ccc(OC)c(Cc2cc3c(Nc4ccc(Cl)cc4F)nc(N)nc3[nH]2)c1 | 0.1 | 113 | 146 | 186 | 13.4 | 189 | 120 |
| Nc1nc(Nc2ccc(Cl)cc2F)c2cc(Cc3cccc4ccccc34)[nH]c2n1 | 0.48 | > 200 | 193 | > 200 | 46.7 | 39 | 25 |
| COc1ccc(OC)c(Cc2cc3c(Nc4ccc(Cl)cc4)nc(N)nc3[nH]2)c1 | 56.7 | > 200 | 44.3 | 15.2 | 5.8 |  |  |
| Nc1nc(Nc2ccc(Cl)cc2)c2cc(Cc3cccc4ccccc34)[nH]c2n1 | 32.1 |  |  | > 200 |  |  |  |
| COc1ccc(OC)c(Cc2cc3c(Nc4cccc(Br)c4)nc(N)nc3[nH]2)c1 | 0.62 |  |  |  | > 50 |  |  |
| Cc1ccccc1Cc1cc2c(Nc3ccc(Cl)cc3F)nc(N)nc2[nH]1 | 29.8 | > 200 | > 300 | 16 | > 200 |  |  |

Reference: ChEMBL document CHEMBL1926631, “N⁴-Aryl-6-substitutedphenylmethyl-7H-pyrrolo[2,3-d]pyrimidine-2,4-diamines as receptor tyrosine kinase inhibitors” (Bioorg Med Chem, 2012)
